{
  "source": "ChEMBL document CHEMBL3751829",
  "about": "“Synthesis and biological evaluation of 3-tetrazolo steroidal analogs: Novel class of 5α-reductase inhibitors” (Bioorg Med Chem, 2016)",
  "key": {"[1]": {"system": "Rattus norvegicus", "test": "Toxicity in male wistar rat assessed induction of mortality at 5ml/kg, po qd measured on 15th day after 24 hrs of last dose", "format": "organism-based", "settings": "in vivo; call rule not given here", "method_in_brief": "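Mature male Wistar rats, groups of 5, standard diet. Compounds suspended in 0.50% CMC sodium given orally at 5 ml/kg once daily for 14 days; controls received vehicle only. Animals weighed and killed under ether on day 15, 24 h after last dose.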"}, "[2]": {"target": "T1, 3-oxo-5-alpha-steroid 4-dehydrogenase 2 (Homo sapiens, UniProt P31213)", "T1 sequence (P31213 whole entry)": "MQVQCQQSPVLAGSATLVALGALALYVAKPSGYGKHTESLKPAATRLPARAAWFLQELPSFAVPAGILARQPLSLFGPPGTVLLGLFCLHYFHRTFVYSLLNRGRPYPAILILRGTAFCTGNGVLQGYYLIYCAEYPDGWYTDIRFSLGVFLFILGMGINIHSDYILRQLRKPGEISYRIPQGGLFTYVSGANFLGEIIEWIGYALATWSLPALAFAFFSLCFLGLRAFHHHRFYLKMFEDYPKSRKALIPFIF", "test": "Inhibition of human 5alpha-2 reductase expressed in HEK293 cells assessed as suppression of conversion of [3]androstenedione incubated for 30 mins by radioactivity-based HPLC analysis", "format": "cell-based", "method_in_brief": "(§1)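 Stably transfected HEK293 lines expressing 5AR-1 (HEK-I) or 5AR-2 (HEK-II) were sonicated in saccharose/Tris/EDTA buffer. The suspension was incubated at 37 °C for 30 min with 500 nM androstenedione solution plus [3H]androstenedione and an NADP/glucose/G6PDH regenerating system. Test compounds were added in 2% DMSO. The reaction was stopped with ether; steroids were extracted and analysed by radio-HPLC.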"}, "[3]": {"target": "T2, 3-oxo-5-alpha-steroid 4-dehydrogenase 1 (Homo sapiens, UniProt P18405)", "T2 sequence (P18405 whole entry)": "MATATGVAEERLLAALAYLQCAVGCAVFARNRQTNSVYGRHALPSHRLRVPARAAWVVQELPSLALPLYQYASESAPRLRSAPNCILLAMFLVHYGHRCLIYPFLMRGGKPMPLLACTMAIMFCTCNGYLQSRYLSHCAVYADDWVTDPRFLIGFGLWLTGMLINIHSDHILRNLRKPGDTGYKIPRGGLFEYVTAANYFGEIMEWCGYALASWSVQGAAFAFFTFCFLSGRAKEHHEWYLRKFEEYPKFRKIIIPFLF", "test": "Inhibition of human 5alpha-1 reductase expressed in HEK293 cells assessed as suppression of conversion of [3]androstenedione incubated for 30 mins by radioactivity-based HPLC analysis", "format": "cell-based", "method_in_brief": "as §1"}, "[4]": {"test": "Cytotoxicity against human DU145 cells by rapid colorimetric assay", "format": "functional, cell-based, DU-145", "settings": "du-145", "method_in_brief": "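Antiproliferative test on DU-145 cells using the Mosmann method. Seven concentrations were tested in culture medium.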"}, "[5]": {"system": "Rattus norvegicus", "test": "Effect on organ weight in male wistar rat assessed as liver tissue weight per 100g at 5ml/kg, po qd measured on 15th day after 24 hrs of last dose (Rvb=2.994+/- 0.254 g/100g)", "format": "ADME, organism-based", "settings": "in vivo"}, "[6]": {"system": "Rattus norvegicus", "test": "Effect on organ weight in male wistar rat assessed as dorsal prostate tissue weight per 100g at 5ml/kg, po qd measured on 15th day after 24 hrs of last dose (Rvb=50.325+/-7.519 mg/100g)", "format": "functional, Prostate gland"}, "[7]": {"target": "T3, 3-oxo-5-alpha-steroid 4-dehydrogenase 1 (Homo sapiens) (UniProt P18405)", "T3 sequence (whole entry)": "T2 sequence (P18405 whole entry)", "test": "Inhibition of human 5alpha-1 reductase expressed in HEK293 cells assessed as suppression of conversion of [3]androstenedione at 2 uM incubated for 30 mins by radioactivity-based HPLC analysis", "format": "cell-based", "method_in_brief": "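Lysates of stably transfected HEK293 cells (80% confluent cells sonicated in 300 mM saccharose, 5 mM Tris–HCl, 0.1 mM EDTA). Master mix: Tris buffer, androstenedione (500 nM solution) plus tracer [3H]androstenedione, NADP/glucose/glucose-6-P-dehydrogenase regenerating system; compound added in 2% DMSO. Cell suspension mixed 1:1 with master mix, 37 °C for 30 min. Stopped with ether; steroids extracted, dried, taken up in methanol, radio-HPLC.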"}, "[8]": {"target": "T4, 3-oxo-5-alpha-steroid 4-dehydrogenase 2 (Homo sapiens) (UniProt P31213)", "T4 sequence (whole entry)": "T1 sequence (P31213 whole entry)", "test": "Inhibition of human 5alpha-2 reductase expressed in HEK293 cells assessed as suppression of conversion of [3]androstenedione at 2 uM incubated for 30 mins by radioactivity-based HPLC analysis", "format": "cell-based", "method_in_brief": "as §1"}, "[9]": {"system": "Rattus norvegicus", "test": "Decrease in dorsal prostate organ weight in male wistar rat at 5ml/kg, po qd measured on 15th day after 24 hrs of last dose", "format": "functional, Prostate gland", "design": "scale not given: the % may be the effect or the level left"}, "[10]": {"system": "Rattus norvegicus", "test": "Effect on organ weight in male wistar rat assessed testis tissue weight per 100g at 5ml/kg, po qd measured on 15th day after 24 hrs of last dose (Rvb=1054.099+/- 55.648 mg/100g)", "format": "ADME, organism-based", "settings": "in vivo"}, "[11]": {"system": "Rattus norvegicus", "test": "Effect on organ weight in male wistar rat assessed as vas deferens tissue weight per 100g at 5ml/kg, po qd measured on 15th day after 24 hrs of last dose (Rvb=67.613+/-3.248 mg/100g)", "format": "functional"}, "[12]": {"system": "Rattus norvegicus", "test": "Effect on organ weight in male wistar rat assessed as adrenal tissue weight per 100g at 5ml/kg, po qd measured on 15th day after 24 hrs of last dose (Rvb=14.762 +/-0.600 mg/100g)", "format": "ADME, organism-based", "settings": "in vivo"}, "[13]": {"system": "Rattus norvegicus", "test": "Decrease in epididymis organ weight in male wistar rat at 5ml/kg, po qd measured on 15th day after 24 hrs of last dose", "format": "functional", "design": "scale not given: the % may be the effect or the level left"}, "[14]": {"system": "Rattus norvegicus", "test": "Decrease in ventral prostate organ weight in male wistar rat at 5ml/kg, po qd measured on 15th day after 24 hrs of last dose", "format": "functional, Prostate gland", "design": "scale not given: the % may be the effect or the level left"}, "[15]": {"system": "Rattus norvegicus", "test": "Effect on organ weight in male wistar rat assessed as epididymis tissue weight per 100g at 5ml/kg, po qd measured on 15th day after 24 hrs of last dose (Rvb=187.356+/- 5.961 mg/100g)", "format": "functional"}, "[16]": {"system": "Rattus norvegicus", "test": "Effect on organ weight in male wistar rat assessed as ventral prostate tissue weight per 100g at 5ml/kg, po qd measured on 15th day after 24 hrs of last dose (Rvb=59.494+/- 4.733 mg/100g)", "format": "functional, Prostate gland"}, "[17]": {"target": "T4, 3-oxo-5-alpha-steroid 4-dehydrogenase 2 (Homo sapiens)", "test": "Inhibition of human 5alpha-2 reductase expressed in HEK293 cells assessed as suppression of conversion of [3]androstenedione at 10 uM incubated for 30 mins by radioactivity-based HPLC analysis", "format": "cell-based", "method_in_brief": "as §1"}, "[18]": {"system": "Rattus norvegicus", "test": "Effect on organ weight in male wistar rat assessed as seminal vesicles tissue weight per 100g at 5ml/kg, po qd measured on 15th day after 24 hrs of last dose (Rvb=175.439+/-12.833 mg/100g)", "format": "ADME, organism-based", "settings": "in vivo"}, "[19]": {"system": "Rattus norvegicus", "test": "Increase in body weight gain in male wistar rat at 5ml/kg, po qd measured on 15th day after 24 hrs of last dose (Rvb=9.412+/-1.632g%)", "format": "ADME, organism-based", "settings": "in vivo"}, "[20]": {"target": "T3, 3-oxo-5-alpha-steroid 4-dehydrogenase 1 (Homo sapiens)", "test": "Inhibition of human 5alpha-1 reductase expressed in HEK293 cells assessed as suppression of conversion of [3]androstenedione at 10 uM incubated for 30 mins by radioactivity-based HPLC analysis", "format": "cell-based", "method_in_brief": "as §1"}, "[21]": {"system": "Rattus norvegicus", "test": "Decrease in vas deferens organ weight in male wistar rat at 5ml/kg, po qd measured on 15th day after 24 hrs of last dose", "format": "functional", "design": "scale not given: the % may be the effect or the level left"}},
  "note": "pIC50: −log10 of the molar value.",
  "data": [
    {"smiles": "CC(=O)C1CC[C@H]2[C@@H]3CC=C4C=C(c5nnn[nH]5)CC[C@]4(C)[C@H]3CC[C@]12C", "note": "(stereo partly specified)", "values": [
      {"measurement": "Activity", "setting": "[1]", "value": "Non-toxic"},
      {"measurement": "pIC50", "setting": "[2]", "value": 7.81},
      {"measurement": "pIC50", "setting": "[3]", "value": 6.26},
      {"measurement": "IC50", "setting": "[4]", "value": "Not Active"},
      {"measurement": "Activity", "setting": "[5]", "value": 3.649, "unit": "g"},
      {"measurement": "Activity", "setting": "[6]", "value": 41.379, "unit": "mg"},
      {"measurement": "inhibition", "setting": "[7]", "value": 82.6, "unit": "%"},
      {"measurement": "inhibition", "setting": "[8]", "value": 100, "unit": "%"},
      {"measurement": "Activity", "setting": "[9]", "value": 17.78, "unit": "%"},
      {"measurement": "Activity", "setting": "[10]", "value": 844.538, "unit": "mg"},
      {"measurement": "Activity", "setting": "[11]", "value": 29.009, "unit": "mg"},
      {"measurement": "Activity", "setting": "[12]", "value": 17.762, "unit": "mg"},
      {"measurement": "Activity", "setting": "[13]", "value": 31.76, "unit": "%"},
      {"measurement": "Activity", "setting": "[14]", "value": 35.4, "unit": "%"},
      {"measurement": "Activity", "setting": "[15]", "value": 127.85, "unit": "mg"},
      {"measurement": "Activity", "setting": "[16]", "value": 38.433, "unit": "mg"},
      {"measurement": "inhibition", "setting": "[17]", "value": 100, "unit": "%"},
      {"measurement": "Activity", "setting": "[18]", "value": 78.265, "unit": "mg"},
      {"measurement": "Activity", "setting": "[19]", "value": 8.328, "unit": "g%"},
      {"measurement": "inhibition", "setting": "[20]", "value": 95, "unit": "%"},
      {"measurement": "Activity", "setting": "[21]", "value": 57.1, "unit": "%"}
    ]}
  ]
}
